Bioassay records from PubChem.
TDP2 absorb: blocks human TDP2 phosphodiesterase activity; recombinant TDP2, T5PNP hydrolysis, p-nitrophenol absorbance 415 nm; inhibition, % at 12.8 µM; O95551; hit rate 0.34% among 370,000;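 active means inhibition above the mean of all tested compounds plus 3 SD, set per campaign, cut at about 25% in these data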;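 further: 0% = DMSO with enzyme and 100% = buffer with substrate but no TDP2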
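Assay system: Recombinant human TDP2 | Quantity: 120 nM TDP2 per well | Incubation: 2 h at 37 °C | Signal: Epi absorbance | Evaluation: Percent inhibition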
NSD2 HMT inh: inhibitors of human histone methyltransferase NSD2; NSD2 peptide methylation, AlphaScreen, 120 min; inhibition, % at 12.5 µM; hit rate 0.54% among 310,000; in the data active means inhibition above about 50%
UHRF1 binding: human UHRF1 methylated DNA binding inhibitors; UHRF1 binding to methylated oligo, TR-FRET; Q96T88; inhibition, % at 4.4 µM; hit rate 0.75% among 370,000; in the data active means inhibition above about 21%;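 further: UHRF1 SRA domain binding a hemimethylated CpG hairpin DNA probe; 0% = median of test compound wells and 100% = reference inhibitor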
Casp6 inh: inhibitors of human caspase-6; P55212; purified caspase-6, Z-VEID-R110 cleavage fluorescence; inhibition, % at 12.5 µM; hit rate 0.53% among 350,000; AID 686996;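 active means mean inhibition across replicates at least about 35%, with every replicate also reaching that limit, limit read from the data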;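 further: 0% = median of neutral control wells and 100% = no fluorescence left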
Target sequence (P55212 24-179 limits assumed): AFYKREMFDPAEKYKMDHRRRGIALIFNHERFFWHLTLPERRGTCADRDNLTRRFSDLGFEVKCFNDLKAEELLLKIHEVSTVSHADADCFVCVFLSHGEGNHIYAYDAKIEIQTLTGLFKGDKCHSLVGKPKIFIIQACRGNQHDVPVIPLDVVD
Target sequence (P55212 194-293 limits assumed): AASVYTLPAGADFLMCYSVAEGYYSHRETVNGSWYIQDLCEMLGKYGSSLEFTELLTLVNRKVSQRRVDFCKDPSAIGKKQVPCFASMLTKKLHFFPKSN
MBD2 DNA inh: MBD2-methylated oligo binding inhibition | inhibition, % at 4.4 µM | TR-FRET, MBD2 binding to methylated oligonucleotide | hit rate 0.31% among 370,000; in the data active means inhibition above about 13%
Target sequence (Q9UBB5 whole entry, looked up): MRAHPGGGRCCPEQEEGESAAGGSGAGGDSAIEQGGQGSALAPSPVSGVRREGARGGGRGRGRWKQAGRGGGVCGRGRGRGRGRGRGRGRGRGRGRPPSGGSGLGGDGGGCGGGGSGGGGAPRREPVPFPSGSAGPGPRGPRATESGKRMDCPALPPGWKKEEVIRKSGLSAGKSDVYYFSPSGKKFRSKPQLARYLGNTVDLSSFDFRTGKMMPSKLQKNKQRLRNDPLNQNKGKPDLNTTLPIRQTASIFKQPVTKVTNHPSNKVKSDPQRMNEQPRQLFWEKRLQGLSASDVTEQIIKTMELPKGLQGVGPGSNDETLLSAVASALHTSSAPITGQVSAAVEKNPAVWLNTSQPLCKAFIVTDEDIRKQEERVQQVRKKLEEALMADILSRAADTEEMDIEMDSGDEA
LEDGF integ inh: blocks HIV-1 LEDGF/p75-dependent DNA integration | TR-FRET IN-LEDGF/p75 DNA integration, Eu/Cy5 | inhibition, % at 3.7 µM | hit rate 0.64% among 370,000;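 active means inhibition above the screen-wide mean plus 3 SD, cut at about 13% in these data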;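 further: signal is the Cy5 over europium emission ratio at 671 and 618 nm; 0% = plate median of compound wells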
TDP2 confirm: human TDP2 inhibition, confirmation. recombinant human TDP2, absorbance read-out. hit rate 22% among 1,100. shares compounds with TDP2 absorb. inhibition, % at 12.8 µM; in the data active means inhibition above about 25%;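 further: 0% = vehicle with enzyme and 100% = no enzyme buffer only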
* hit, by the source's call; / = not tested or not shown. Compounds with a hit are over-represented: about 1.8% of the library has one in this group of screens.

SMILES	TDP2 absorb	NSD2 HMT inh	UHRF1 binding	Casp6 inh	MBD2 DNA inh	LEDGF integ inh	TDP2 confirm
Cc1ccnc(NC(=O)c2cccc(NC(=O)c3ccccc3Cl)c2)c1	/	-0.9	/	/	/	/	/
C[C@@H]1CN([C@@H](C)CO)C(=O)c2cc(NC(=O)CCCCCC(=O)Nc3ccccc3N)ccc2O[C@@H]1CN(C)S(C)(=O)=O	/	/	/	0.1	/	/	/
CCOC(=O)c1sc(NC(=O)CNCc2ccccn2)c(C(=O)OCC)c1C	25.7*	0.0	3.6	2.0	3.2	-0.5	0.0
COCCNC(=S)Nc1ccc2nsnc2c1	73.9*	30.7	4.8	/	-5.8	11.2	1.6
C[C@@H]1CN([C@H](C)CO)S(=O)(=O)c2ccc(/C=C/c3ccccc3)cc2O[C@H]1CN(C)C(=O)CN1CCOCC1	/	/	/	8.6	/	/	/
Cc1ccc(S(=O)(=O)Nc2ccc3c(c2)C(=O)N([C@@H](C)CO)C[C@H](C)[C@@H](CN(C)Cc2ccc(C(=O)Nc4ccccc4N)cc2)OCCCC[C@@H](C)O3)cc1	/	/	/	2.5	/	/	/
Cc1nnc(SCc2ccccc2)n(N)c1=O	58.4*	-1.9	2.2	/	1.9	-0.3	-4.1
COc1cccc(S(=O)(=O)N2C[C@@H](O)COC[C@H]3O[C@H](CC(=O)N4CCOCC4)CC[C@@H]32)c1	/	/	/	-1.0	/	/	/
CCCC(=O)Nc1cc(OC)c(NC(=S)Nc2ccc(CC)cc2)cc1OC	25.6*	8.3	-1.9	1.2	-6.8	4.3	3.9
CO[C@@H]1CN(C)C(=O)c2ccc(NS(C)(=O)=O)cc2OC[C@@H](C)N(C(=O)C2CCCC2)C[C@@H]1C	/	/	/	0.4	/	/	/
Cc1ccc(C(=O)NCCONC(=O)c2ccc(C)cc2)cc1	25.3*	-1.9	0.3	2.3	-0.2	-0.5	-5.8
Cc1cnc(CNC(=O)CC2C(=O)NCCN2Cc2cccc(F)c2F)cn1 (stereo not drawn)	25.1*	2.4	0.2	-4.8	-0.4	1.4	-3.1
C[C@@H]1CN([C@H](C)CO)C(=O)c2cc(C#C[C@@H](C)O)cnc2O[C@@H]1CN(C)C(=O)c1ccncc1	/	/	/	-2.2	/	/	/
COc1ccc(N(C(=O)Cn2nnc(-c3ccccc3F)n2)C(C(=O)NCC2CCCO2)c2ccc(Cl)cc2)cc1 (stereo not drawn)	26.3*	-0.8	-2.5	5.0	-2.3	0.8	2.4
CCNC(=O)C[C@@H]1CC[C@H]2[C@@H](COc3ccc(NC(=O)Nc4cccc(Cl)c4)cc3C(=O)N2C)O1	/	/	/	0.5	/	/	/
CC1(C)C2CCC1(C)C(Nc1ccccc1)C2 (stereo not drawn)	9.1	7.5	-0.8	0.6	5.2	-2.7	/
CC(=O)N1c2ccc(S(=O)(=O)NCC3CCC(C(=O)N4CCC(C)CC4)CC3)cc2CC1C (stereo not drawn)	27.6*	0.3	-1.2	0.9	1.9	2.9	-1.6
CCCC(=O)NC1=C(Cl)C(=O)c2ccccc2C1=O	26.4*	-1.0	-9.3	27.3	-14.3	3.8	52.5*
CCNC(=O)[C@H]1[C@H](CO)[C@H]2Cn3c(ccc(-c4ccncc4)c3=O)[C@@H]1N2CC1CC1	/	/	/	2.9	/	/	/
CCOC(=O)C1=C(Cc2ccc(C)cc2)C(=O)c2ccccc2C1=O	30.8*	11.9	-7.3	18.2	-9.3	10.2	26.8*
Cc1noc(C)c1S(=O)(=O)N1CCCC(C(=O)NCc2ccccc2Cl)C1 (stereo not drawn)	27.2*	4.0	5.2	-2.2	3.7	1.2	0.4
O=C(Nc1c(-c2ccc3c(c2)OCO3)[nH][nH]c1=O)c1ccc2c(c1)OCO2	47.7*	/	9.7	7.0	-9.0	8.4	67.2*
CO[C@@H]1CN(C)C(=O)c2cc(NC(=O)C3CCCC3)ccc2OC[C@@H](C)N(S(=O)(=O)c2ccc(Cl)cc2)C[C@H]1C	/	/	/	-3.6	/	/	/
CC(C)NC(=O)N1Cc2cc(C(=O)NC3CCCCC3)nc(-c3cccc(-c4cccnc4)c3)c2[C@H]1CCO	/	/	/	6.1	/	/	/
O=C(Nc1ncc2c(n1)CC(c1ccccc1)CC2=O)c1ccco1 (stereo not drawn)	-0.2	-1.3	1.7	2.3	-1.2	2.3	/
SMILES	TDP2 absorb	NSD2 HMT inh	UHRF1 binding	Casp6 inh	MBD2 DNA inh	LEDGF integ inh	TDP2 confirm
CCCNC(=O)C[C@@H]1CC[C@@H]2[C@@H](COc3ccc(NC(=O)C4CCOCC4)cc3C(=O)N2C)O1	/	/	/	0.4	/	/	/
Cc1cc(O)c(C=Nc2ccc(N3CCOCC3)cc2)c(C)c1Cl	36.6*	-2.6	0.2	-1.4	0.5	13.3	4.1
O=C(O)CCCNc1cc(N2CCN(C(=O)c3ccco3)CC2)c2noc3c2c1C(=O)c1ccccc1-3	30.3*	77.6*	-2.4	28.5	-13.3	4.5	27.5*
COc1cn(-c2ccccc2)nc1C(=O)NCc1ccc(C)cc1	-2.6	2.4	-4.6	3.0	-5.7	0.3	/
C[C@H]1CN([C@@H](C)CO)C(=O)Cc2cc(NC(=O)Nc3cccc4ccccc34)ccc2O[C@H]1CN(C)C(=O)Nc1ccc2c(c1)OCO2	/	/	/	-2.9	/	/	/
O=C1C2(CCCC13COC(c1ccc(O)cc1)OC3)COC(c1ccc(O)cc1)OC2 (stereo not drawn)	25.0*	/	11.8	-1.3	5.7	0.4	2.7
COc1ccccc1NC(=O)N1CCCCN2[C@H](CO)[C@H](c3ccc(-c4ccccc4)cc3)[C@@H]2C1	/	/	/	-0.4	/	/	/
NS(=O)(=O)c1ccc(NC(=O)/C=C/c2ccco2)cc1	32.5*	19.2	6.0	54.1*	4.4	4.3	6.3
Cc1ccc(C(=O)NCC(=O)OC2CCCCC2=O)cc1C (stereo not drawn)	6.9	0.8	0.4	0.2	2.0	-2.2	/
O=c1cc(-c2ccccc2)oc2c1ccc1ccccc12	-3.6	/	-6.0	1.6	-1.1	-0.8	/
CCOc1ccc2[nH]c3c(NCCO)ncnc3c2c1	26.7*	17.2	-0.4	5.5	0.8	-7.5	2.9
CCN(C(=S)Nc1cccnc1)c1ccccc1	-13.8	-2.6	5.6	/	-0.5	-0.7	/
Cc1[nH]n(-c2ccccc2)c(=O)c1S(=O)(=O)c1ccccc1	49.1*	8.8	-3.4	/	-5.4	-0.8	18.4
CCCC#Cc1ccc([C@H]2[C@@H](CO)N3C(=O)CN(C(=O)Nc4ccccc4F)C[C@H]23)cc1	/	/	/	2.4	/	/	/
CCOC(=O)c1cnc2ccccc2c1Nc1cccc(C(=O)O)c1	-7.9	-13.0	2.2	/	2.6	0.1	/
Cc1ccc(S(=O)(=O)c2c(N)n(CCCO)c3nc4ccccc4nc23)cc1	54.4*	-10.4	2.4	/	-5.8	13.2	-6.7
O=C1/C(=C\c2cc(Br)cc(Br)c2O)SC(=S)N1Cc1ccccc1	/	8.1	/	/	/	/	/
Cc1ccccc1N1CC(=O)N(c2ccccc2C)CC1=O	-6.9	-3.1	-1.6	/	-1.6	-7.2	/
O=C(Nc1c(-c2ccc(Cl)cc2)[nH][nH]c1=O)c1ccc(Br)cc1	37.7*	/	3.5	13.5	-9.4	7.4	14.0
Cc1ccc(C(c2c(C)[nH][nH]c2=O)c2c(C)[nH][nH]c2=O)cc1	33.4*	-1.1	-9.2	4.4	-9.6	2.8	-2.4
COc1cccc(N2CCN(Cc3cccnc3)CC2)c1	30.9*	1.6	16.1	/	9.4	2.9	-8.3
